Activity calls are given as the source filed them. The calls are words filed in the database; no cut-off is given here.
Assays:
[1] = species on record: Mus musculus; assay: Induction of heat shock protein-mediated heat shock response in mouse 3T3-Y9-B12 cells assessed as heat shock index after 24 hrs by fluorescence assay relative to control; assay type: cell-based
How it was run: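 Mouse 3T3-Y9-B12 heat-shock reporter cells seeded 20 000/well, left to adhere overnight, then exposed 24 h to compound at 1, 2, or 4 μM. After PBS wash, fluorescence read at excitation 485 nm and emission 530 nm. Heat-shock index calculated as [Log2(treated/control)]/concentration (μM).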

[2] = test system: Mus musculus; assay: Induction of heat shock activity in mouse assessed as upregulation of HSP72 protein level in spleen at 25 mg/kg, sc after 18 hrs by immunoblotting analysis; assay type: functional, organism-based; set-up: dose 25 mg/kg
How it was run: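 Mice were randomly assigned. Dosing was by subcutaneous injection, 25 mg/kg, in hydroxypropyl β-cyclodextrin 30% w/v with DMSO 10% v/v; vehicle controls got an equal volume; five mice per group. Spleens were taken about 18 h later, snap-frozen, pulverized and lysed in nonionic detergent buffer. 15 μg protein/lane went to SDS-PAGE and immunoblotting for HSP72. Band intensity was normalized to β-actin. Variance versus vehicle was compared by F test.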

[3] = Cytotoxicity against human CHP100 cells assessed as inhibition of cell survival at 4 uM after 24 hrs by MTT assay relative to control; assay type: functional; details: CHP100, 24 h
[4] = Cytotoxicity against human NCI-H929 cells after 3 days by Alamar blue assay; assay type: functional, cell-based; details: NCI-H929, 72 h
[5] = Cytotoxicity against human CHP100 cells assessed as inhibition of cell survival after 24 hrs by MTT assay; assay type: functional, cell-based; details: CHP100, 24 h
[6] = target: Heat shock 70 kDa protein 6 (Homo sapiens) (UniProt P17066); assay: Induction of […] (unknown origin)-mediated heat shock response expressed in human 293T cells coexpressing GFP assessed as heat shock index after overnight incubation by luciferase reporter gene assay relative to control; assay type: cell-based
Chain of Heat shock 70 kDa protein 6 (Homo sapiens) (P17066 whole entry, the tested form may be a part): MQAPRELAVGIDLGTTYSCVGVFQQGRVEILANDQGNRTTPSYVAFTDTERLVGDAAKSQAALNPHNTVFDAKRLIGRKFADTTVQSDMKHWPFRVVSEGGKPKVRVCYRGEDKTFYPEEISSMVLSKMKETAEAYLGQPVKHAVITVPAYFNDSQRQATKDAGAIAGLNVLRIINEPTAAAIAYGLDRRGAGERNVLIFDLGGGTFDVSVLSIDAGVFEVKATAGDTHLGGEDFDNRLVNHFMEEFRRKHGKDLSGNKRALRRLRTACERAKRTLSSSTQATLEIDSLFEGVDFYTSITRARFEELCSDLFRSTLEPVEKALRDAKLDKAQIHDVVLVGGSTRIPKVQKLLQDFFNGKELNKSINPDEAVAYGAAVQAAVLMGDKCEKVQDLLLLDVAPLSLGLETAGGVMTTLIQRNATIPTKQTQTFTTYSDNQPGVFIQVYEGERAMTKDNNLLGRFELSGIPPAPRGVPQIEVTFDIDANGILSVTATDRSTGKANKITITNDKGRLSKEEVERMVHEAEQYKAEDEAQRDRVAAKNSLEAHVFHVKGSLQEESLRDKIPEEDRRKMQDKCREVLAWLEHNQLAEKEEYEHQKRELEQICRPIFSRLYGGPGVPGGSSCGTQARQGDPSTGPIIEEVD
How it was run: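 293T cells transduced with a lentiviral EGFP–firefly luciferase fusion under HSP70B′ promoter elements, enriched by heat shock (42 °C, 1 h) plus FACS, then reverse-sorted to remove constitutive expressers. Cells in DMEM/10% FBS were seeded at 20 000/well and given serial dilutions next day, quadruplicate wells, overnight. Read by Steady-Glo luminescence. Index = [Log2(treated/control)]/concentration (μM) at maximal response.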

[7] = test system: Mus musculus; assay: Induction of heat shock activity in mouse assessed as upregulation of HSP72 protein level in spleen at 40 mg/kg, sc after 18 hrs by immunoblotting analysis relative to control; assay type: functional, organism-based; set-up: dose 40 mg/kg
How it was run: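 Mice given a single subcutaneous dose in cyclodextrin vehicle (hydroxypropyl β-cyclodextrin 30% w/v, DMSO 10% v/v). Controls received an equal volume of vehicle alone. Three mice per group at 40 mg/kg. Spleens harvested about 18 h after dosing, snap-frozen and lysed in nonionic detergent buffer. 15 μg protein/lane run on SDS-PAGE and immunoblotted for HSP72 and β-actin. HSP72 band intensity normalized to actin; Student's t test versus vehicle.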

SMILES | fold change (FC) [1] | Activity [2] | inhibition at 4 µM [3] [%] | IC50 [4] [µM] | IC50 [5] [µM] | Activity [6] | fold change (FC) [6] | Activity [7]
CC1=C(CO)C(=O)O[C@@H]([C@@H](C)[C@H]2CC[C@H]3[C@@H]4C[C@H]5O[C@]56[C@@H](O)C=CC(=O)[C@]6(C)[C@H]4CC[C@]23C)C1 [WITHAFERIN A] | 2.1 | inactive | > 80 | 0.25 | 0.97 | Dose-dependent effect | 1.35 | –
CC(=O)OCC1=C(C)C[C@H]([C@@H](C)[C@H]2CC[C@H]3[C@@H]4C[C@H]5O[C@]56[C@H](O)C=CC(=O)[C@]6(C)[C@H]4CC[C@]23C)OC1=O | 4.7 | – | > 80 | 0.05 | 0.22 | Dose-dependent effect | 3.69 | –
CC(=O)OCC1=C(C)C[C@H]([C@@H](C)[C@H]2CC[C@H]3[C@@H]4C[C@H]5O[C@]56[C@H](OC(C)=O)C=CC(=O)[C@]6(C)[C@H]4CC[C@]23C)OC1=O | – | Active | – | – | – | – | – | Active
CC1=C(CO)C(=O)O[C@@H]([C@@H](C)[C@H]2CC[C@H]3[C@@H]4C[C@H]5O[C@]56[C@@H](O)[C@@H](N=[N+]=[N-])CC(=O)[C@]6(C)[C@H]4CC[C@]23C)C1 | – | – | > 80 | 1.65 | 0.81 | – | 0 | –
